Published values of several laboratories.
Compare with care: the assays were run in different laboratories.
SMO D473H: Protein smoothened (SMO, Homo sapiens, UniProt Q99835, D473H)
MAPK15: Mitogen-activated protein kinase 15 (MAPK15, Homo sapiens, UniProt Q8TD08)
CASP3: Caspase-3 (CASP3, Homo sapiens, UniProt P42574)

Nc1ncc(-c2nc(N3CCOCC3)nc(N3CCOCC3)n2)c(C(F)F)n1 — remaining binding (Calcium/calmodulin-dependent protein kinase type IV (CAMK4, Homo sapiens, UniProt Q16566); binding, competition with immobilised ligand; 10 µM): 66%
Cc1cnc(-c2cc(N3CCN(C(=O)CCS(C)(=O)=O)CC3)ncc2Cl)c(C)c1 — Emax (SMO D473H; GTPγS binding, agonist, radiometric; cell membranes): -76.3%
O=C(Nc1cccnn1)N1CCN([C@@H]2CCOc3cc(C(F)(F)F)ccc32)CC1 — inhibition (Peroxisome proliferator-activated receptor gamma (PPARG, Homo sapiens, UniProt P37231); cell-free assay; 20 µM): 18%
Cc1nn(C)cc1-c1nc2c(N3CCN(Cc4ccc(Cl)cc4)CC3)c(Cl)cnc2[nH]1 — remaining binding (MAPK15; binding, competition with immobilised ligand; 1 µM): 8.2%
CC1=C2C[C@H]3[C@@H](CC=C4C[C@@H](O)CC[C@@]43C)[C@@H]2CC[C@]12O[C@@H]1C[C@H](C)CN[C@H]1[C@H]2C — Emax (Protein smoothened (SMO, Homo sapiens, UniProt Q99835); GTPγS binding, agonist, radiometric; cell membranes): -99.2%
CCN(CC)CCCC[C@H](NC(=O)[C@H](CC(C)C)NC(=O)[C@H](C)NC(=O)[C@H](Cc1ccccc1)NC(=O)c1ccc(C(C)(C)C)cc1)C(=O)N[C@@H](CO)C(=O)OC — ΔTm (Histone-lysine N-methyltransferase 2A (KMT2A, Homo sapiens, UniProt Q03164); thermal stability, DSF; 25 µM): 0.04 °C
COc1ncccc1-c1cnn2ccc(N3CCN(C(=O)OC(C)C)CC3)nc12 — remaining binding (MAPK15; binding, competition with immobilised ligand; 1 µM): 78%
COc1cc(C(=O)NC(N)=Nc2ccc(C)c(NC(=O)c3ccc(-c4ccccc4)cc3)c2)cc(OC)c1OC — Emax (SMO D473H; GTPγS binding, agonist, radiometric; cell membranes): -115%
CC(=O)N[C@@H](CC(=O)O)C(=O)N[C@@H](CC(N)=O)C(=O)N[C@@H](CC(C)C)C(=O)N[C@H](C=O)CC(=O)O — inhibition (CASP3; enzyme activity, inhibitor; 1 nM): 10%
Cc1ncc(C)n2nc(/C=C/c3nc(N4CCCC4)cc(N4CCOCC4)n3)nc12 — inhibition (CASP3; enzyme activity, inhibitor; 10 µM): 0%
CC[C@@]1(O)C(=O)OCc2c1cc1n(c2=O)Cc2cc3ccccc3nc2-1 — inhibition (Ubiquitin carboxyl-terminal hydrolase 51 (USP51, Homo sapiens, UniProt Q70EK9); enzyme activity, inhibitor; 5 µM): 0%
C#Cc1n[nH]c2c(-c3cn(C(C)c4ccccn4)c(=O)[nH]c3=O)cc(F)cc12 (stereo not drawn) — inhibition (Fibroblast growth factor receptor 2 (FGFR2, Homo sapiens, UniProt P21802); enzyme activity, inhibitor; 1 µM): -6%
